From article PMC10107787 (Chemistry (Weinheim an Der Bergstrasse, Germany), 2022)
One block for each molecule: values may come before it.

Experiments:
[1] = Permeability across Caco-2 cell monolayers; type: in vitro ADME; conditions: human, Caco-2, ER (efflux ratio, Papp BA/Papp AB), Caco-2 cell monolayers, no inhibitors
Procedure, shortened: (§1)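 Apical‑to‑basolateral and basolateral‑to‑apical Papp were measured across Caco‑2 monolayers. Efflux ratio is Papp BA/Papp AB. A parallel set was run with a cocktail of three inhibitors aimed at the three major efflux transporters. Papp AB is the mean±std of three repeats.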

[2] = Amide temperature coefficients by variable temperature 1H NMR; type: physicochemical
Procedure, shortened: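 Variable-temperature ¹H NMR at 500 MHz with a cryoprobe, using 16 scans and a 0.7 s relaxation delay. DMSO‑d₆ series ran from 25 to 65 or 20 to 60 °C; the CDCl₃ series ran from 10 to 50 °C; both used 10 °C steps. Each NH coefficient was calculated as (δ_high−δ_low)/(T_high−T_low), in ppb/K.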

[3] = LogD7.4, miniaturized shake-flask procedure; type: physicochemical; conditions: pH 7.4
Procedure, shortened: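 Measured in three repeats, and the reported logD is their mean.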

[4] = test system: Caco‐2 cell monolayers; experiment: Permeability across Caco-2 cell monolayers; type: in vitro ADME
Procedure, shortened: as §1

efflux ratio [1]: 38
Temperature coefficient, CDCl3 ([2]; daclatasvir proton 2’’’‐NH): −3.3 ppb/K
Temperature coefficient, DMSO‐d6 ([2]; daclatasvir proton 2’’’‐NH): −3.8 ppb/K
logD [3]: 3.9
Compound: COC(=O)N[C@H](C(=O)N1CCC[C@H]1c1nc(-c2ccc(-c3ccc(-c4c[nH]c([C@@H]5CCCN5C(=O)[C@@H](NC(=O)OC)C(C)C)n4)cc3)cc2)c[nH]1)C(C)C [Daclatasvir]

efflux ratio [1]: 330
ER+Inhibitors ([4]; Caco-2, in the presence of the efflux inhibitor cocktail): highest efflux ratio
ER (efflux ratio, Papp BA/Papp AB) ([4]; Caco-2 cell monolayers, no inhibitors): largest
Temperature coefficient, CDCl3 ([2]; simeprevir proton 1’’’‐NH): −8.8 ppb/K
Temperature coefficient, DMSO‐d6 ([2]; simeprevir proton 1’’’‐NH): −2.5 ppb/K
Temperature coefficient, CDCl3 ([2]; simeprevir proton 13‐NH): −1.3 ppb/K
Temperature coefficient, DMSO‐d6 ([2]; simeprevir proton 13‐NH): −1.0 ppb/K
logD [3]: 3.7
Compound: COc1ccc2c(O[C@@H]3C[C@H]4C(=O)N[C@]5(C(=O)NS(=O)(=O)C6CC6)C[C@H]5/C=C\CCCCN(C)C(=O)[C@@H]4C3)cc(-c3nc(C(C)C)cs3)nc2c1C [Simeprevir]

efflux ratio [1]: 270
Temperature coefficient, CDCl3 ([2]; asunaprevir proton 1’’’‐NH): −4.3 ppb/K
Temperature coefficient, DMSO‐d6 ([2]; asunaprevir proton 1’’’‐NH): −2.8 ppb/K
Temperature coefficient, CDCl3 ([2]; asunaprevir proton 1’’’’‐NH): −4.3 ppb/K
Temperature coefficient, DMSO‐d6 ([2]; asunaprevir proton 1’’’’‐NH): −3.5 ppb/K
Temperature coefficient, CDCl3 ([2]; asunaprevir proton 2’‐NH): −0.3 ppb/K
Temperature coefficient, DMSO‐d6 ([2]; asunaprevir proton 2’‐NH): 1.5 ppb/K
logD [3]: 3.1
Compound: C=C[C@@H]1C[C@]1(NC(=O)[C@@H]1C[C@@H](Oc2ncc(OC)c3ccc(Cl)cc23)CN1C(=O)[C@@H](NC(=O)OC(C)(C)C)C(C)(C)C)C(=O)NS(=O)(=O)C1CC1 [Asunaprevir]

efflux ratio [1]: 40
Temperature coefficient, CDCl3 ([2]; atazanavir proton 4‐NH): −2.0 ppb/K
Temperature coefficient, DMSO‐d6 ([2]; atazanavir proton 4‐NH): −9.8 ppb/K
Temperature coefficient, DMSO‐d6 ([2]; atazanavir proton 7‐NH): −4.3 ppb/K
Temperature coefficient, DMSO‐d6 ([2]; atazanavir proton 12‐NH): −3.5 ppb/K
Temperature coefficient, CDCl3 ([2]; atazanavir proton 15‐NH): −1.0 ppb/K
Temperature coefficient, DMSO‐d6 ([2]; atazanavir proton 15‐NH): −6.5 ppb/K
Compound: COC(=O)N[C@H](C(=O)N[C@@H](Cc1ccccc1)[C@@H](O)CN(Cc1ccc(-c2ccccn2)cc1)NC(=O)[C@@H](NC(=O)OC)C(C)(C)C)C(C)(C)C [Atazanavir]
